From PubChem BioAssay
Compounds with a hit are over-represented: about 4.2% of the library has one in this group of screens.
TAAR1 ag: human TAAR1 agonists, primary screen, Fluo-8 calcium fluorescence, CHO RD-HGA16 cells. vehicle wells 0%, saturating PEA agonist 100%. activation, % at 3 µM. 360,000 compounds, 0.99% hits. AID 624467, 2012;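 active = activation above the mean activation of all test compounds in the run plus 3 SD, cut at about 38% in these data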
Target sequence (Q96RJ0 whole entry, looked up): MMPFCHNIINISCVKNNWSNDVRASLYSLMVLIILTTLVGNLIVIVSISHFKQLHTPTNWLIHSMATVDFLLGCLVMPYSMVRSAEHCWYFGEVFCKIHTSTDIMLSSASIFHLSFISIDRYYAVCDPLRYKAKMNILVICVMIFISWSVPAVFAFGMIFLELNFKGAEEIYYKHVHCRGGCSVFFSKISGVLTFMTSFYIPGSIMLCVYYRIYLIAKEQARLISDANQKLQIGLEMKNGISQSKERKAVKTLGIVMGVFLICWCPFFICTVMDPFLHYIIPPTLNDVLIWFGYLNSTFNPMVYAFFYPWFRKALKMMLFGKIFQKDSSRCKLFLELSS
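Test system: RD-HGA16 (CHO) cells co-expressing Gα16 and hTAAR1 | Doses: Single dose, 3 µM | Schedule: 17-24 h seeding, 75 min 37 °C dye, 30 min RT | Evaluation: % activation from peak over basal fluorescence ratio, DMSO-to-PEA scaled | Technique: Kinetic Fluo-8 calcium fluorescence | Benchmarks: Low control DMSO, high control PEA (EC100)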
GalR3 antagonist: GalR3 antagonists in HEK293 cells, primary screen, cell-based, fluorescence readout. Galanin receptor type 3 (Homo sapiens), O60755. HEK293 GalR3-CNG cAMP membrane potential fluorescence; galR3 body fused to GalR1 C-terminus. inhibition, % at 3 µM. 360,000 compounds, 0.44% hits. AID 651719, 2012;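 active = inhibition above the screen-wide average plus 3 SD, cut at about 13% in these data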;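 also: forskolin and galanin both at EC90 stimulate the cells; cAMP rise reported by CNG channel membrane potential dye signal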
Target sequence (O60755 1-299 limits assumed): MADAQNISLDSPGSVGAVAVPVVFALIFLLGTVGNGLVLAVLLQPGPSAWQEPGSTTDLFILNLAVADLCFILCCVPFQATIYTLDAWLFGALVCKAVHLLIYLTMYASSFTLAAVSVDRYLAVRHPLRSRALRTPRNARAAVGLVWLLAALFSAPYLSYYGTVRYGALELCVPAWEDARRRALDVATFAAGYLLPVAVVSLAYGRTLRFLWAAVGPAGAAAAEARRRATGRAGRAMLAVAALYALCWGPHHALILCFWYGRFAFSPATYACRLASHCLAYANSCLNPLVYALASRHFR
OX1R antag-1: OX1R (HCRTR1) antagonists, primary screen, fluorescence, CHO/OX1R cells, Fluo-8 calcium, orexin A. Orexin/Hypocretin receptor type 1 (Homo sapiens), O43613. AID 434989, 2010. 330,000 compounds, 0.43% hits. inhibition, % at 5 µM. Fluo-8 calcium fluorescence;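 active = inhibition above its plate's threshold, mean inhibition of all tested compounds on the plate plus 3 SD, cut at about 37% in these data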
CHO parental Ca: ATP-evoked calcium signal inhibitors, parental CHO, primary screen, counter-screen for OX1R antagonist project, cell-based, fluorescence, Fluo-8 calcium dye. parental CHO-K1, ATP-induced calcium, Fluo-8 fluorescence. inhibition, % at 5.6 µM. 330,000 compounds, 0.63% hits. AID 463079, 2010;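 active = inhibition above that plate's mean sample inhibition plus 3 SD, cut at about 26% in these data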
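Test system: untransfected parental CHO cell line; also added: ATP stimulus; dosing: 5.6 µM, single dose; signal: calcium-sensitive Fluo-8 fluorescence; measure: percent inhibition of ATP-evoked calcium rise, normalized to controls; benchmarks: low control ATP plus DMSO, high control DMSO only; replication: one well per compound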
OX1R antag-2: antagonists of human orexin 1 receptor (OX1R) | Orexin/Hypocretin receptor type 1 (Homo sapiens), O43613 | OX1R-expressing cells, FRET antagonist read-out | inhibition, % at 6.6 µM | 330,000 compounds, 1.8% hits | AID 485270, 2010; in the data active = inhibition mostly above about 38%, no sharp cut-off; inactive = mostly below about 40%
TAAR1 antagonist: human TAAR1 antagonists, primary screen, Fluo-8 calcium fluorescence, CHO RD-HGA16 cells | Trace amine-associated receptor 1 (Homo sapiens), Q96RJ0 | antagonist | inhibition, % at 3 µM | 360,000 compounds, 1.5% hits;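 active = inhibition above a per-plate cutoff, the mean inhibition of test compounds on that plate plus 3 SD, cut at about 49% in these data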
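test system = CHO RD-HGA16 cells bearing hTAAR1 | replication = singlicate | controls = DMSO-only wells and EC80 β-PEA-stimulated wells | reagent = EC80 β-phenethylamine stimulus | read-out basis = percent inhibition of PEA-evoked calcium signal, max/basal emission ratio | schedule = seeding 17-24 h prior, 75-min 37 °C, 30-min RT dye loading | signal = kinetic Fluo-8 calcium fluorescence measurement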
A number is an active result; . = inactive; / = no result given.

SMILES	TAAR1 ag	GalR3 antagonist	OX1R antag-1	CHO parental Ca	OX1R antag-2	TAAR1 antagonist
CC(=O)c1c(C)n(-c2cccc(Cl)c2)c2ccc(O)cc12	.	.	.	.	.	51.1
CCOC(=O)C1CCCN(C(=O)c2cc3nc(-c4cccc(OC)c4)cc(C(F)(F)F)n3n2)C1 (stereo unspecified)	.	.	.	.	.	63
N/C(=N\OC(=O)c1cccc2ccccc12)c1cccnc1	.	.	.	.	53	.
Cc1ccccc1N(CC(=O)NCCSCc1ccco1)S(C)(=O)=O	.	.	.	.	.	.
N#Cc1cc2ccc(N3CCOCC3)cc2cc1C#N	.	.	.	.	.	.
Cc1ccc2[nH]c3c(N4CCN(Cc5ccc6c(c5)OCO6)CC4)ncnc3c2c1	.	.	/	/	/	.
COc1cc(NC(=O)COc2ccc(-n3ccnc3)cc2)cc(OC)c1	.	.	.	.	.	.
COc1cccc(-c2nc(CS(=O)(=O)CC(=O)Nc3cccc(C(C)=O)c3)c(C)o2)c1	.	.	.	.	48	.
CCCOC(=O)Nc1cc(OC)c(Cl)cc1OC	.	.	.	.	.	.
CC(=O)N1CC2(c3ccccc3)CN(C(C)=O)CC(c3ccccc3)(C1)C2=O	.	.	.	.	.	.
COc1ccc(N[C@@H]2CCN3C(=O)c4ccccc4[C@@H]3C[C@H]2O)cc1	.	.	.	.	.	.
Cc1ccccc1S(=O)(=O)N1C[C@H]2CON(C)[C@H]2C[C@H]1c1cccc(Oc2ccccc2)c1	.	.	/	/	/	.
Cn1cccc1C(=O)OCC(=O)NNC(=O)c1ccc([N+](=O)[O-])cc1	.	.	.	.	.	.
Cc1cc(N)n2ncc(-c3cccc(Br)c3)c2n1	.	.	.	.	42.6	.
O=C(CCS(=O)(=O)c1ccc2c(c1)NC(=O)CS2)NCCc1ccc(Cl)cc1	.	.	.	.	.	.
Oc1ccc(C23CCCC2C2(CCCC2)c2ccc(O)cc2O3)c(O)c1 (stereo unspecified)	71	.	110	75	.	99
CCOCCCNC(=O)CN1C(=O)/C(=C/c2ccccc2C)Sc2ccccc21	.	.	.	.	.	.
CN1CCN(C(=O)c2ccc3ccccc3c2)CC1	.	.	.	.	.	.
O=[N+]([O-])c1c(N2CCN(CCO)CC2)nc2ccccn12	.	.	.	.	70	.
Cc1nn(CCN)c(C)c1Cl	91	.	.	.	.	58
Cc1cc(C)n2nc(C(=O)OCC(=O)c3cc(C)n(C)c3C)nc2n1	.	.	.	.	.	.
Cc1cc(NC(=O)c2cc(-c3ccc(C)c(C)c3)nc3ccccc23)no1	.	.	.	.	.	.
Cc1ccc2nc(-c3ccc4c(c3)OCCO4)cn2c1	.	.	.	.	.	.
CCOc1ccc(S(=O)(=O)Nc2cccc(C(=O)N3CCN(c4ccccc4O)CC3)c2)cc1	.	.	.	.	.	.
COc1cc(OC)c2c(N)c(C#N)c(C(F)(F)C(F)(F)F)nc2c1	.	.	.	.	.	.
SMILES	TAAR1 ag	GalR3 antagonist	OX1R antag-1	CHO parental Ca	OX1R antag-2	TAAR1 antagonist
CCN=C1SC(C(=O)Nc2cccc(Cl)c2)CC(=O)N1CC (stereo unspecified)	.	.	.	.	.	58
Cc1ccc(NC(=O)c2ccc(-n3cccn3)c([N+](=O)[O-])c2)cc1C	.	.	.	.	.	.
Cc1ccc(CNS(=O)(=O)CCNC(=O)c2ccc3c(c2)OCO3)cc1	.	.	.	.	.	.
C=C(C)C(=O)Nc1cccc(C2=NOC3(C2)C[C@@H](C(N)=O)N(C(=O)/C=C/CC)C3)c1 (stereo partly specified)	.	.	.	.	.	.
O=C(O)c1cc([N+](=O)[O-])c(NCc2cccnc2)c([N+](=O)[O-])c1	.	.	.	.	76.4	.
COc1ccc(NC(=O)CCCSc2nc(-c3ccco3)cc(C(F)(F)F)n2)cc1OC	.	.	.	.	66	.
COc1ccc(CCNC(=O)Cn2ccc3cc(S(=O)(=O)N4CCCC4)ccc32)cc1OC	.	.	.	.	57.2	.
CN(/N=C/c1ccc2c(c1)OCO2)c1nc(N2CCOCC2)nc(N2CCOCC2)n1	.	.	.	.	.	.
CCOc1ccc2nc(NC(=O)c3ccco3)sc2c1	.	.	.	.	.	.
Cc1nn(-c2cc(C(F)(F)F)ccc2Cl)c2nc(C(Cl)(Cl)Cl)[nH]c(=O)c12	.	.	.	.	40	.
c1ccc(-c2nc3ccccc3o2)nc1	.	.	.	.	.	.
CCN=C1SC(C(=O)Nc2ccc(OC)cc2)CC(=O)N1CC (stereo unspecified)	.	.	.	.	.	55
O=C(O)c1ccc(N/N=C/c2ccc(-c3ccccc3)cc2)cc1	.	.	/	/	/	.
Cc1cc(C)cc(NC(=S)NCCSc2ccc(Cl)cc2)c1	.	.	.	.	.	57
CCCC(NCC(O)COc1ccc(-c2ccccc2)cc1)c1ccccc1 (stereo unspecified)	40	.	.	53	.	.
O=C(/C=C/c1ccc([N+](=O)[O-])cc1)OCC(=O)N1CCOCC1	.	.	.	.	70	.
CC1CCCCN1S(=O)(=O)c1ccc(-n2cnnn2)cc1 (stereo unspecified)	.	.	.	.	.	.
Nc1nc(Cl)cc(N2CCC(c3cc(-c4ccc(Cl)cc4Cl)n[nH]3)CC2)n1	.	.	.	32	.	.
COc1ccc(Br)cc1/C=C/C(=O)Nc1c(C)cccc1C	.	.	.	.	.	.
COC(=O)[C@]12CCCCC=C1N(CCc1ccc(OC)c(OC)c1)C(=O)[C@H](CC(=O)NCc1cccc(C(F)(F)F)c1)C2	.	.	/	/	/	49
CN(Cc1ccccc1)C(=O)c1ccc([N+](=O)[O-])o1	.	.	.	.	54	.
COc1ccc(NS(=O)(=O)c2cc(NC(=O)c3nn(C)c(=O)c4ccccc34)ccc2OC)cc1	.	.	.	.	.	.
CC(Sc1nnc(-c2ccccc2F)n1C1CC1)C(=O)NCc1ccco1 (stereo unspecified)	.	.	.	.	.	.
CCc1cc2c(-c3ccccc3)cc(=O)oc2cc1OC(C)C(C)=O (stereo unspecified)	.	.	.	.	.	50.4
Cc1cc(F)ccc1S(=O)(=O)N1CCCOC1CNC(=O)C(=O)NCCc1ccccc1 (stereo unspecified)	.	.	.	.	.	.
